Experimental data published in ChEMBL document CHEMBL4725393, “Prodrug Strategies to Improve the Solubility of the HCV NS5A Inhibitor Pibrentasvir (ABT-530)” (J Med Chem, 2020).
Values after ≈ are worked out from the molar mass of the structure shown.

Columns and labels:
[1] = Half life of compound at pH 7.4 at 125 ug/ml at 37 degC by HPLC analysis; assay type: physicochemical; settings: dose 125 µg/ml
[2] = Cmax in beagle dog assessed as pibrentasvir1 level at 40 mg, po measured up to 24 hrs; assay type: ADME, organism-based, Canis lupus familiaris; set-up: route oral, dose 40 mg, time <=24; settings: in vivo
How it was run: (§1)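 The dose equalled 40 mg PIB after adjustment for prodrug MW. Food was returned at 12 h. K2EDTA plasma was sampled at 0.25–24 h. Cmax is in ng/mL and AUC in ng·h/mL.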

[3] = Solubility in FeSSIF at pH 5; assay type: physicochemical
How it was run: (§2)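 For equilibrium solubility, excess solid was added to 3–4 mL of medium, in triplicate. Suspension pH was read after equilibration. Solids were removed by centrifugation at 4000 rpm at 25 °C, and the supernatant was passed through a 0.45 µm filter, discarding the first 2 mL. The filtrate was quantified by HPLC against standard curves.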

[4] = Equilibrium solubility of compound at pH 7.4 incubated for 24 to 48 hrs by HPLC analysis; assay type: physicochemical; settings: buffer, time 24-48 hrs; how it was run: as §2
[5] = AUC in cynomolgus monkey at 2 mg/kg, po measured up to 12 hrs; assay type: ADME, organism-based, Macaca fascicularis; set-up: route oral, dose 2 mg/kg, time <=12; settings: in vivo
How it was run: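 Female cynomolgus monkeys were fasted overnight and dosed by gastric intubation with a suspension in 0.5% HPMC at 0.5 mL/kg. The dose was MW-adjusted to 2 mg/kg PIB equivalent, and food was returned at 4 h. Plasma was collected at intervals up to 12 h and assayed for PIB and prodrug to give AUC in ng·h/mL.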

[6] = AUC in CD1 mouse assessed as pibrentasvir1 level at 6 mg/kg, po measured up to 24 hrs; assay type: ADME, organism-based; set-up: route oral, dose 6 mg/kg, time <=24; settings: in vivo
How it was run: (§3)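 CD-1 mice with free access to food and water received an oral gavage of prodrug or PIB at 10 mL/kg in 0.2% HPMC. The dose was adjusted for prodrug MW to equal 6 mg/kg PIB. K2EDTA blood was drawn at 0.25, 0.5, 1, 3, 6, 9, 12 and 24 h. Plasma was spun at 3200 x g for 5 min at ~4°C and stored below -15°C. PIB and prodrug were measured; AUC in ng·h/mL, Cmax in ng/mL.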

[7] = AUC in beagle dog assessed as pibrentasvir1 level at 40 mg, po measured up to 24 hrs; assay type: ADME, organism-based, Canis lupus familiaris; set-up: route oral, dose 40 mg, time <=24; settings: in vivo; how it was run: as §1
[8] = Equilibrium solubility of compound at pH 1 incubated for 24 to 48 hrs by HPLC analysis; assay type: physicochemical; settings: buffer, time 24-48 hrs; how it was run: as §2
[9] = Cmax in CD1 mouse assessed as pibrentasvir1 level at 6 mg/kg, po measured up to 24 hrs; assay type: ADME, organism-based; set-up: route oral, dose 6 mg/kg, time <=24; settings: in vivo; how it was run: as §3
[10] = Stability of compound at pH 1 assessed as prodrug remaining level at 125 ug/ml incubated for 24 hrs by HPLC analysis; assay type: physicochemical; settings: buffer, pH 1, 24 h, at 125 µg/mL
How it was run: (§4)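 A DMSO stock of about 1.25 mg/mL was diluted into 0.1 N HCl (pH 1) or 50 mM phosphate buffer (pH 7.4), giving final concentrations of ~125 µg/mL prodrug and 10% DMSO. The solution was filtered and held at 37 °C in the HPLC autosampler, with injections at several times over 24 h. Percent remaining was calculated from prodrug peak area relative to t0.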

[11] = Stability of compound at pH 7.4 assessed as prodrug remaining level at 125 ug/ml incubated for 24 hrs by HPLC analysis; assay type: physicochemical; settings: buffer, pH 7.4, 24 h, at 125 µg/mL; how it was run: as §4
[12] = AUC in CD1 mouse assessed as pibrentasvir1 level at 3 mg/kg, po measured up to 24 hrs; assay type: ADME, organism-based; set-up: route oral, dose 3 mg/kg, time <=24; settings: in vivo
How it was run: (§5)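 CD-1 mice, fed ad libitum, were dosed orally at a prodrug-MW-adjusted dose equal to 3 mg/kg PIB, as a solution or suspension. Serial K2EDTA blood samples were taken from 0.25 to 24 h. Plasma was separated by centrifugation and kept frozen. PIB and prodrug levels were reported as Cmax (ng/mL) and AUC (ng·h/mL).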

[13] = AUC in beagle dog at 40 mg, po measured up to 24 hrs; assay type: ADME, organism-based, Canis lupus familiaris; set-up: route oral, dose 40 mg, time <=24; settings: in vivo; how it was run: as §1
[14] = Cmax in CD1 mouse assessed as pibrentasvir1 level at 3 mg/kg, po measured up to 24 hrs; assay type: ADME, organism-based; set-up: route oral, dose 3 mg/kg, time <=24; settings: in vivo; how it was run: as §5
[15] = Cmax in beagle dog at 40 mg, po measured up to 24 hrs; assay type: ADME, organism-based, Canis lupus familiaris; set-up: route oral, dose 40 mg, time <=24; settings: in vivo; how it was run: as §1
[16] = Cmax in CD1 mouse at 3 mg/kg, po measured up to 24 hrs; assay type: ADME, organism-based; set-up: route oral, dose 3 mg/kg, time <=24; settings: in vivo; how it was run: as §5
[17] = AUC in CD1 mouse at 3 mg/kg, po measured up to 24 hrs; assay type: ADME, organism-based; set-up: route oral, dose 3 mg/kg, time <=24; settings: in vivo; how it was run: as §5

Row | Compound | half-life at 125 ug/ml [1] | Cmax [2] | solubility [3] | solubility thermodynamic [4] | AUC at 12 h [5] | AUC [6] | AUC [7] | solubility thermodynamic [8] | Cmax [9] | Stabilty [10] | Stabilty [11] | AUC [12] | AUC at 24 h [13] | Cmax [14] | Cmax [15] | Cmax [16] | AUC at 24 h [17]
1 | COC(=O)N[C@H](C(=O)N1CCC[C@H]1c1nc2cc(F)c([C@H]3CC[C@H](c4cc5nc([C@@H]6CCCN6C(=O)[C@@H](NC(=O)OC)[C@@H](C)OC)n(COC(=O)CC(C)(C)c6c(C)cc(C)cc6OP(=O)(O)O)c5cc4F)N3c3cc(F)c(N4CCC(c5ccc(F)cc5)CC4)c(F)c3)cc2[nH]1)[C@@H](C)OC | > 72 h | 249 ng/mL | 794 µg/mL (≈ 556 µM) | 0.5 µg/mL (≈ 0.35 µM) | 240 ng·h/mL | 20600 ng·h/mL | 3210 ng·h/mL | 572 µg/mL (≈ 401 µM) | 1210 ng/mL | 87% | 100% |  |  |  |  |  | 
2 | COC(=O)N[C@H](C(=O)N1CCC[C@H]1c1nc2cc(F)c([C@H]3CC[C@H](c4cc5c(cc4F)nc([C@@H]4CCCN4C(=O)[C@@H](NC(=O)OC)[C@@H](C)OC)n5COP(=O)(O)O)N3c3cc(F)c(N4CCC(c5ccc(F)cc5)CC4)c(F)c3)cc2[nH]1)[C@@H](C)OC |  | 152 ng/mL |  | > 4000 µg/mL |  |  | 1470 ng·h/mL | > 4000 µg/mL |  | 100% | 100% | 278 ng·h/mL | 93 ng·h/mL | 17 ng/mL | 20 ng/mL | 2.2 ng/mL | 12.6 ng·h/mL
3 | COC(=O)N[C@H](C(=O)N1CCC[C@H]1c1nc2cc(F)c([C@H]3CC[C@H](c4cc5nc([C@@H]6CCCN6C(=O)[C@@H](NC(=O)OC)[C@@H](C)OC)n(COP(=O)(O)O)c5cc4F)N3c3cc(F)c(N4CCC(c5ccc(F)cc5)CC4)c(F)c3)cc2[nH]1)[C@@H](C)OC | > 72 h | 55 ng/mL |  | 6.4 µg/mL (≈ 5.23 µM) | 160 ng·h/mL |  | 429 ng·h/mL | 37.3 µg/mL (≈ 30.5 µM) |  | 100% | 100% | 2660 ng·h/mL |  | 141 ng/mL |  |  | 

The next lines start with the values.

Row | half-life at 125 ug/ml [1] | Cmax [2] | solubility [3] | solubility thermodynamic [4] | AUC at 12 h [5] | AUC [6] | AUC [7] | solubility thermodynamic [8] | Cmax [9] | Stabilty [10] | Stabilty [11] | AUC [12] | AUC at 24 h [13] | Cmax [14] | Cmax [15] | Cmax [16] | AUC at 24 h [17] | Compound
4 |  | 379 ng/mL | > 1000 µg/mL | < 0.1 µg/mL |  |  | 3940 ng·h/mL | > 1000 µg/mL |  | 78% | 5% | 2340 ng·h/mL | 568 ng·h/mL | 129 ng/mL |  |  |  | COC(=O)N[C@H](C(=O)N1CCC[C@H]1c1nc2cc(F)c([C@H]3CC[C@H](c4cc5nc([C@@H]6CCCN6C(=O)[C@@H](NC(=O)OC)[C@@H](C)OC)n(COC(=O)[C@@H](N)C(C)C)c5cc4F)N3c3cc(F)c(N4CCC(c5ccc(F)cc5)CC4)c(F)c3)cc2[nH]1)[C@@H](C)OC
5 | < 24 h | 112 ng/mL |  | 0.7 µg/mL (≈ 0.507 µM) |  |  | 1210 ng·h/mL | 186 µg/mL (≈ 135 µM) |  | 97% | 31% | 3710 ng·h/mL |  | 216 ng/mL |  |  |  | COC(=O)N[C@H](C(=O)N1CCC[C@H]1c1nc2cc(F)c([C@H]3CC[C@H](c4cc5nc([C@@H]6CCCN6C(=O)[C@@H](NC(=O)OC)[C@@H](C)OC)n(COC(=O)[C@@H](NC(=O)COP(=O)(O)O)C(C)C)c5cc4F)N3c3cc(F)c(N4CCC(c5ccc(F)cc5)CC4)c(F)c3)cc2[nH]1)[C@@H](C)OC
